From ChEMBL document CHEMBL1177699, “Identification and functional characterization of a stable, centrally active derivative of the neurotensin (8-13) fragment as a potential first-in-class analgesic” (J Med Chem, 2010)
Numbered stars: 1 amine (or outer) side, 2 acyl side, 3 side chain; on linkers, the order of the positions; unused ones are H or OH. Square brackets hold non-standard residues; d marks the D form. Peptide text beside a SMILES is read from it. * marks the point of attachment. X21 = CC/N=C(\NCC)NCCC[C@H](C)C(=O)*; X9 = C[C@@H](CCCC[N+](C)(C)C)C(=O)*; NMe5Ava = CN(CCCCC(=O)[*:2])[*:1]; X17 = C[C@@H](CCCN1CCNC1=N)C(=O)*; X23 = CCNC(=N)NCCC[C@H](C)C(=O)*; X10 = C[C@@H](CCCCCN(C)C)C(=O)*; X14 = CNC(=N)NCCC[C@H](C)C(=O)*; X8 = C[C@@H](CCCNC(=N)N)C(=O)*; X13 = CC/N=C(\NCC)NCCCCC(=O)*; X4 = C[C@@H](CCCCN(C)C)C(=O)*; Tle = CC(C)(C)[C@H](N)C(=O)O; X5 = CCN1CCN(CCCCC(=O)*)C1=N; X11 = C[C@@H](CCCCCN)C(=O)*; X12 = CNCCCCC[C@H](C)C(=O)*; X22 = C[N+](C)(C)CCCCC(=O)*; X15 = O=C(CCCCNC1=NCCCN1)*; X7 = C/N=C(\NC)NCCCCC(=O)*; X18 = N=C1NCCN1CCCCC(=O)*; X2 = O=C(CCCCNC1=NCCN1)*; X20 = CNC(=N)NCCCCC(=O)*; X3 = CNCCC[C@H](C)C(=O)*; X16 = CN(C)CCCCCCC(=O)*; X19 = CN(C)CCCCC(=O)*; Ahp = NCCCCCCC(=O)O; X6 = CNCCCCCCC(=O)*; Ahx = NCCCCCC(=O)O; Ava = NCCCCC(=O)O

Tests used:
Rattus norvegicus [1] = test: Analgesic activity in Sprague-Dawley rat assessed as maximal possible effect paw at 10 mg/kg, ip by hot plate assay; assay type: functional; details: route intraperitoneal
Procedure, shortened: (§1)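 Male Sprague-Dawley rats (240–280 g), 10 mg/kg i.p. (morphine 5 mg/kg, saline controls). Hotplate held at 53.0±0.2°C; latency to hind-paw lift, nibble or shake at serial time points, 30 s cut-off. %MPE from pre- and post-drug latencies; endpoints are maximal %MPE, duration at 100% MPE and area under the response curve. n ≥ 6.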

Rattus norvegicus [2] = test: Analgesic activity in ip dosed Sprague-Dawley rat assessed as paw withdrawal latency by hot plate assay; assay type: functional; procedure, shortened: as §1

Row | SMILES | MPE (Rattus norvegicus [1]) [%] | Duration at 100% MPE (Rattus norvegicus [2]) [min]
1 | CC(C)C[C@H](NC(=O)[C@@H](NC(=O)[C@H](Cc1ccc(O)cc1)NC(=O)[C@@H]1CCCN1C(=O)[C@H](CCCNC(=N)N)NC(=O)CCCCCCN)C(C)(C)C)C(=O)O (H-[Ahp]RPY[Tle]L-OH) | 100 | 60
2 | CC(C)C[C@H](NC(=O)[C@@H](NC(=O)[C@H](Cc1ccc(O)cc1)NC(=O)[C@@H]1CCCN1C(=O)[C@H](CCCNC(=N)N)NC(=O)CCCCCN)C(C)(C)C)C(=O)O (H-[Ahx]RPY[Tle]L-OH) | 48 | 0
3 | CC(C)C[C@H](NC(=O)[C@@H](NC(=O)[C@H](Cc1ccc(O)cc1)NC(=O)[C@@H]1CCCN1C(=O)[C@H](CCCNC(=N)N)NC(=O)CCCCN)C(C)(C)C)C(=O)O (H-[Ava]RPY[Tle]L-OH) | 51.69 | 0
4 | CNCCCCC(=O)N[C@@H](CCCNC(=N)N)C(=O)N1CCC[C@H]1C(=O)N[C@@H](Cc1ccc(O)cc1)C(=O)N[C@H](C(=O)N[C@@H](CC(C)C)C(=O)O)C(C)(C)C (NMe5Ava-RPY[Tle]L-OH) | 100 | 120
5 | CC(C)C[C@H](NC(=O)[C@@H](NC(=O)[C@H](Cc1ccc(O)cc1)NC(=O)[C@@H]1CCCN1C(=O)[C@H](CCCNC(=N)N)NC(=O)CCCCNC1=NCCN1)C(C)(C)C)C(=O)O (X2-RPY[Tle]L-OH) | 76.4 | 0
6 | CNCCC[C@H](C)C(=O)N[C@@H](CCCNC(=N)N)C(=O)N1CCC[C@H]1C(=O)N[C@@H](Cc1ccc(O)cc1)C(=O)N[C@H](C(=O)N[C@@H](CC(C)C)C(=O)O)C(C)(C)C (X3-RPY[Tle]L-OH) | 82.4 | 0
7 | CC(C)C[C@H](NC(=O)[C@@H](NC(=O)[C@H](Cc1ccc(O)cc1)NC(=O)[C@@H]1CCCN1C(=O)[C@H](CCCNC(=N)N)NC(=O)[C@@H](C)CCCCN(C)C)C(C)(C)C)C(=O)O (X4-RPY[Tle]L-OH) | 84.9 | 0
8 | CCN1CCN(CCCCC(=O)N[C@@H](CCCNC(=N)N)C(=O)N2CCC[C@H]2C(=O)N[C@@H](Cc2ccc(O)cc2)C(=O)N[C@H](C(=O)N[C@@H](CC(C)C)C(=O)O)C(C)(C)C)C1=N (X5-RPY[Tle]L-OH) | 80.48 | 0
9 | CNCCCCCCC(=O)N[C@@H](CCCNC(=N)N)C(=O)N1CCC[C@H]1C(=O)N[C@@H](Cc1ccc(O)cc1)C(=O)N[C@H](C(=O)N[C@@H](CC(C)C)C(=O)O)C(C)(C)C (X6-RPY[Tle]L-OH) | 59.32 | 0
10 | C/N=C(\NC)NCCCCC(=O)N[C@@H](CCCNC(=N)N)C(=O)N1CCC[C@H]1C(=O)N[C@@H](Cc1ccc(O)cc1)C(=O)N[C@H](C(=O)N[C@@H](CC(C)C)C(=O)O)C(C)(C)C (X7-RPY[Tle]L-OH) | 92.28 | 0
11 | CC(C)C[C@H](NC(=O)[C@@H](NC(=O)[C@H](Cc1ccc(O)cc1)NC(=O)[C@@H]1CCCN1C(=O)[C@H](CCCNC(=N)N)NC(=O)[C@@H](C)CCCNC(=N)N)C(C)(C)C)C(=O)O (X8-RPY[Tle]L-OH) | 48.52 | 0
12 | CC(C)C[C@H](NC(=O)[C@@H](NC(=O)[C@H](Cc1ccc(O)cc1)NC(=O)[C@@H]1CCCN1C(=O)[C@H](CCCNC(=N)N)NC(=O)[C@@H](C)CCCC[N+](C)(C)C)C(C)(C)C)C(=O)O.[Cl-] (X9-RPY[Tle]L-OH) | 67.2 | 15
13 | CC(C)C[C@H](NC(=O)[C@@H](NC(=O)[C@H](Cc1ccc(O)cc1)NC(=O)[C@@H]1CCCN1C(=O)[C@H](CCCNC(=N)N)NC(=O)[C@@H](C)CCCCCN(C)C)C(C)(C)C)C(=O)O (X10-RPY[Tle]L-OH) | 60.94 | 0
14 | CC(C)C[C@H](NC(=O)[C@@H](NC(=O)[C@H](Cc1ccc(O)cc1)NC(=O)[C@@H]1CCCN1C(=O)[C@H](CCCNC(=N)N)NC(=O)[C@@H](C)CCCCCN)C(C)(C)C)C(=O)O (X11-RPY[Tle]L-OH) | 100 | 45
15 | CNCCCCC[C@H](C)C(=O)N[C@@H](CCCNC(=N)N)C(=O)N1CCC[C@H]1C(=O)N[C@@H](Cc1ccc(O)cc1)C(=O)N[C@H](C(=O)N[C@@H](CC(C)C)C(=O)O)C(C)(C)C (X12-RPY[Tle]L-OH) | 100 | 75
16 | CC/N=C(\NCC)NCCCCC(=O)N[C@@H](CCCNC(=N)N)C(=O)N1CCC[C@H]1C(=O)N[C@@H](Cc1ccc(O)cc1)C(=O)N[C@H](C(=O)N[C@@H](CC(C)C)C(=O)O)C(C)(C)C (X13-RPY[Tle]L-OH) | 95.68 | 15
17 | CNC(=N)NCCC[C@H](C)C(=O)N[C@@H](CCCNC(=N)N)C(=O)N1CCC[C@H]1C(=O)N[C@@H](Cc1ccc(O)cc1)C(=O)N[C@H](C(=O)N[C@@H](CC(C)C)C(=O)O)C(C)(C)C (X14-RPY[Tle]L-OH) | 100 | 75
18 | CC(C)C[C@H](NC(=O)[C@@H](NC(=O)[C@H](Cc1ccc(O)cc1)NC(=O)[C@@H]1CCCN1C(=O)[C@H](CCCNC(=N)N)NC(=O)CCCCNC1=NCCCN1)C(C)(C)C)C(=O)O (X15-RPY[Tle]L-OH) | 79.62 | 0
19 | CC(C)C[C@H](NC(=O)[C@@H](NC(=O)[C@H](Cc1ccc(O)cc1)NC(=O)[C@@H]1CCCN1C(=O)[C@H](CCCNC(=N)N)NC(=O)CCCCCCN(C)C)C(C)(C)C)C(=O)O (X16-RPY[Tle]L-OH) | 29 | 0
20 | CC(C)C[C@H](NC(=O)[C@@H](NC(=O)[C@H](Cc1ccc(O)cc1)NC(=O)[C@@H]1CCCN1C(=O)[C@H](CCCNC(=N)N)NC(=O)[C@@H](C)CCCN1CCNC1=N)C(C)(C)C)C(=O)O (X17-RPY[Tle]L-OH) | 55 | 0
21 | CC(C)C[C@H](NC(=O)[C@@H](NC(=O)[C@H](Cc1ccc(O)cc1)NC(=O)[C@@H]1CCCN1C(=O)[C@H](CCCNC(=N)N)NC(=O)CCCCN1CCNC1=N)C(C)(C)C)C(=O)O (X18-RPY[Tle]L-OH) | 82.8 | 0
22 | CC(C)C[C@H](NC(=O)[C@@H](NC(=O)[C@H](Cc1ccc(O)cc1)NC(=O)[C@@H]1CCCN1C(=O)[C@H](CCCNC(=N)N)NC(=O)CCCCN(C)C)C(C)(C)C)C(=O)O (X19-RPY[Tle]L-OH) | 100 | 90
23 | CNC(=N)NCCCCC(=O)N[C@@H](CCCNC(=N)N)C(=O)N1CCC[C@H]1C(=O)N[C@@H](Cc1ccc(O)cc1)C(=O)N[C@H](C(=O)N[C@@H](CC(C)C)C(=O)O)C(C)(C)C (X20-RPY[Tle]L-OH) | 100 | 75
24 | CC/N=C(\NCC)NCCC[C@H](C)C(=O)N[C@@H](CCCNC(=N)N)C(=O)N1CCC[C@H]1C(=O)N[C@@H](Cc1ccc(O)cc1)C(=O)N[C@H](C(=O)N[C@@H](CC(C)C)C(=O)O)C(C)(C)C (X21-RPY[Tle]L-OH) | 10 | 0
25 | CC(C)C[C@H](NC(=O)[C@@H](NC(=O)[C@H](Cc1ccc(O)cc1)NC(=O)[C@@H]1CCCN1C(=O)[C@H](CCCNC(=N)N)NC(=O)CCCC[N+](C)(C)C)C(C)(C)C)C(=O)O.[Cl-] (X22-RPY[Tle]L-OH) | 100 | 60
26 | CCNC(=N)NCCC[C@H](C)C(=O)N[C@@H](CCCNC(=N)N)C(=O)N1CCC[C@H]1C(=O)N[C@@H](Cc1ccc(O)cc1)C(=O)N[C@H](C(=O)N[C@@H](CC(C)C)C(=O)O)C(C)(C)C (X23-RPY[Tle]L-OH) | 74.48 | 0
